According to ChEMBL document CHEMBL1138042, “2-[(4-phenylpiperazin-1-yl)methyl]imidazo(di)azines as selective D4-ligands. Induction of penile erection by 2-[4-(2-methoxyphenyl)piperazin-1-ylmethyl]imidazo[1,2-a]pyridine (PIP3EA), a potent and selective D4 partial agonist” (J Med Chem, 2006):

Assays:
[1] = molecular target: T1, D(2) dopamine receptor (Homo sapiens, UniProt P14416); experiment: Displacement of [3H]spiperone from human dopamine receptor D2(long) in CHO cell membrane; type: cell membranes
[2] = molecular target: T2, D(4) dopamine receptor (Homo sapiens, UniProt P21917); experiment: Displacement of [3H]spiperone from human dopamine receptor D4.4 in CHO cell membrane; type: cell membranes
T2 sequence (P21917 whole entry): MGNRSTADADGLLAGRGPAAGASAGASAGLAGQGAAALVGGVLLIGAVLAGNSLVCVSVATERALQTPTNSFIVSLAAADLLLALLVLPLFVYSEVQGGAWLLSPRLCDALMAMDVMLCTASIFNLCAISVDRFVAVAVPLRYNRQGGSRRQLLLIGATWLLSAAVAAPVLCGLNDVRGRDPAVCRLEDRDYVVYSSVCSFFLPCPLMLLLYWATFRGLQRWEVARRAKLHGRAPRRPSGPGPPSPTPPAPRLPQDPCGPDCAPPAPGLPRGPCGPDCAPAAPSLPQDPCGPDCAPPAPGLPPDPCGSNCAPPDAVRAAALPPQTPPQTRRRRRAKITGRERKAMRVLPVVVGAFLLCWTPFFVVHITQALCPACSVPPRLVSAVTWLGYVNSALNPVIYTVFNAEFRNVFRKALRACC

[3] = molecular target: D(3) dopamine receptor (Homo sapiens, UniProt P35462); experiment: Displacement of [3H]spiperone from human dopamine receptor D3 in CHO cell membrane; type: cell membranes
[4] = molecular target: T1, D(2) dopamine receptor; experiment: Displacement of [3H]spiperone from human dopamine receptor D2(short) in CHO cell membrane; type: cell membranes
[5] = molecular target: D(1A) dopamine receptor (Sus scrofa, UniProt P50130); experiment: Displacement of [3H][…] from dopamine receptor D1 in porcine striatal membrane; type: cell membranes, Striatum
[6] = test system: Rattus norvegicus; experiment: Penile erection in Sprague-Dawley rat at 0.5 ug/kg, icv; type: functional; settings: in the assay text read “0.5 ug/rat” for “0.5 ug/kg”
Method in brief: (§1)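 Male Sprague-Dawley rats (225-250 g) were dosed s.c. (0.2 mL/rat) or i.c.v. (10 µL/rat, via a stereotaxic guide cannula implanted under chloral hydrate 3 days earlier). Vehicle was ethanol diluted in water to 0.3%. Rats were acclimated 30 min in individual cages, then observed 60 min after injection. Erections were scored as penis emerging from the sheath. Means ± SEM, 6 rats/group; cannula placement was checked histologically.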

[7] = molecular target: T3, D(4) dopamine receptor (Homo sapiens) (UniProt P21917); experiment: Intrinsic activity at human D4.2 receptor assessed as [3H]thymidine incorporation in CHO 10001 cells relative to quinpirole by mitogenesis assay; type: functional, cell-based
T3 sequence (whole entry): T2 sequence (P21917 whole entry)
Method in brief: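 CHO10001 cells expressing human D4.2 were seeded at 5000 cells/well, grown 72 h in serum medium, then switched to serum-free medium. Compound was applied for 20 h at 8 concentrations (0.01-10 000 nM) in hexaduplicate. [³H]thymidine (0.02 µCi/well) was added for 2 h and incorporation counted.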

[8] = molecular target: T3, D(4) dopamine receptor (Homo sapiens); experiment: Intrinsic activity at human D4.4 receptor expressed in CHOK1 cells assessed as stimulation of [35S]GTP-gammaS binding relative to quinpirole; type: functional, cell-based; settings: CHO-K1
Method in brief: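 Membranes from CHO cells stably expressing human D4.4 (Bmax 2.25 pmol/mg protein) in HEPES buffer pH 7.4 with 1 µM GDP at 37 °C. Test agent given at eight concentrations (0.01–10 000 nM) in hexaduplicate for 30 min, then 0.1 nM [35S]GTPγS for a further 30 min. Bound label filtered and counted.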

[9] = test system: Rattus norvegicus; experiment: Penile erection in Sprague-Dawley rat at 5 ug/kg, sc; type: functional; method in brief: as §1
[10] = test system: Rattus norvegicus; experiment: Penile erection in Sprague-Dawley rat at 20 ug/kg, sc; type: functional; method in brief: as §1
[11] = molecular target: 5-hydroxytryptamine receptor 2A (Sus scrofa, UniProt P50129); experiment: Displacement of [3H]ketanserin from 5HT2 receptor in porcine cortical membrane; type: cell membranes
[12] = test system: Rattus norvegicus; experiment: Penile erection in Sprague-Dawley rat at 1 ug, icv; type: functional; method in brief: as §1
[13] = Selectivity for human dopamine D4.4 receptor over adrenergic alpha-1 receptor
[14] = molecular target: T4, Dopamine receptors; D2 & D4 (Homo sapiens) (UniProt P14416+P21917); experiment: Selectivity for human dopamine D4.4 receptor over dopamine D2(long) receptor; type: protein assay
[15] = Selectivity for human dopamine D4.4 receptor over porcine dopamine D1 receptor
[16] = molecular target: Dopamine receptors; D3 & D4 (Homo sapiens) (UniProt P35462+P21917); experiment: Selectivity for human dopamine D4.4 receptor over dopamine D3 receptor; type: protein assay
[17] = molecular target: T4, Dopamine receptors; D2 & D4 (Homo sapiens); experiment: Selectivity for human dopamine D4.4 receptor over dopamine D2(short) receptor; type: protein assay
[18] = molecular target: T2, D(4) dopamine receptor; experiment: Activity at human D4.2 receptor assessed as [3H]thymidine incorporation in CHO 10001 cells by mitogenesis assay; type: functional, cell-based
[19] = molecular target: T2, D(4) dopamine receptor; experiment: Activity at human D4.4 receptor expressed in CHOK1 cells assessed as stimulation of [35S]GTP-gammaS binding; type: functional, cell-based, CHO-K1
[20] = molecular target: Adrenergic receptor alpha-1 (Sus scrofa); experiment: Displacement of [3H]prazosin from porcine Adrenergic alpha-1 receptor in porcine brain

T1 sequence (P14416 whole entry): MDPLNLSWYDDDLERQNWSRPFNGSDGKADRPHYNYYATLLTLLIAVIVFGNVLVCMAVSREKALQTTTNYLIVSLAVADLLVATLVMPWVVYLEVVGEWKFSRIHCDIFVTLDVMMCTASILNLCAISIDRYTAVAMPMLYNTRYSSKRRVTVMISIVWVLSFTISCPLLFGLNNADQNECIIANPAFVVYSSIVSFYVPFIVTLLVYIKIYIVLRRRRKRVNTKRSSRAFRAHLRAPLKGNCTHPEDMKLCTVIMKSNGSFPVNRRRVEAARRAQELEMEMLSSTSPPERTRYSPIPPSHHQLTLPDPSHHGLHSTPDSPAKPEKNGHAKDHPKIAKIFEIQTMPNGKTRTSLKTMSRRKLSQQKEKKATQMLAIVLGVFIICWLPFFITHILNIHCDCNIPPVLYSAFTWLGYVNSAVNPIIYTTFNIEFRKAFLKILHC
T4 sequence (P14416 whole entry, looked up, one chain of several): as the sequence (P14416 whole entry) above
Sequence of 5-hydroxytryptamine receptor 2A (P50129 whole entry): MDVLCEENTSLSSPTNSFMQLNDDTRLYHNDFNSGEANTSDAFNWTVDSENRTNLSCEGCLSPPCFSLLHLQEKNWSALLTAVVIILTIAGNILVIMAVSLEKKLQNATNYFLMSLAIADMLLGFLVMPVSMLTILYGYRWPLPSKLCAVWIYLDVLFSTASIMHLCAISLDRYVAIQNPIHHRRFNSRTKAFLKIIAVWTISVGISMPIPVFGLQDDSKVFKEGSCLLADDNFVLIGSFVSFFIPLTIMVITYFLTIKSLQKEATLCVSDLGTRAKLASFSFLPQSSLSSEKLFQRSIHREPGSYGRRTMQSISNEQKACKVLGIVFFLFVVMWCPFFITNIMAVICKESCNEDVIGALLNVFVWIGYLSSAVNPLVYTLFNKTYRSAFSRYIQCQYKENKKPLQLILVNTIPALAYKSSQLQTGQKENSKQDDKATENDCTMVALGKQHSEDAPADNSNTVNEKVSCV
Sequence of D(1A) dopamine receptor (P50130 whole entry): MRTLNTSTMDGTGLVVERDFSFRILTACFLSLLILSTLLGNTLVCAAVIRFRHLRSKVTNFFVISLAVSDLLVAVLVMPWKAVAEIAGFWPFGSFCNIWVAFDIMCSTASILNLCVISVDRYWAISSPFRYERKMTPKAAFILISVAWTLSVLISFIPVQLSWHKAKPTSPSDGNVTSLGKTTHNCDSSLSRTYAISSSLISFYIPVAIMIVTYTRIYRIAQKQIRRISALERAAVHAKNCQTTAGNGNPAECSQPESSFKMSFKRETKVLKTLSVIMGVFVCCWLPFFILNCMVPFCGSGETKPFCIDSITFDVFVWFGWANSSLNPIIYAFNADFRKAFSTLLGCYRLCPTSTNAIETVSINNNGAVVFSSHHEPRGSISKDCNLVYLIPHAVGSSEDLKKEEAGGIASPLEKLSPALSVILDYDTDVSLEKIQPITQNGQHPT
Sequence of D(3) dopamine receptor (P35462 whole entry): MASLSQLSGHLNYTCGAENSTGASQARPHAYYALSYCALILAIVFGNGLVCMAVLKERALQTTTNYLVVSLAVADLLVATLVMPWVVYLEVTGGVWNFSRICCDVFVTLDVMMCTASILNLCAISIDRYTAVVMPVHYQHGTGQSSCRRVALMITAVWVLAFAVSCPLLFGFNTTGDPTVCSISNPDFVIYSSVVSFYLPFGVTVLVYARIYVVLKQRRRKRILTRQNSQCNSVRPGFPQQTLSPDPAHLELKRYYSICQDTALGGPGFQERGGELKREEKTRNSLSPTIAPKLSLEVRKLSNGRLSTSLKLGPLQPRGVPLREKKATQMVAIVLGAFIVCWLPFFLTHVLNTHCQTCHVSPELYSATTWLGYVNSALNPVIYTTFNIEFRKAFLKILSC
Sequence of Dopamine receptors; D3 & D4 (Homo sapiens) (P35462 whole entry, looked up, one chain of several): as the sequence (P35462 whole entry) above

SMILES	Ki [1]	Ki [2]	Ki [3]	Ki [4]	Ki [5]	Activity [7]	also measured
COc1ccccc1N1CCN(Cc2cn3ccccc3n2)CC1	–	–	–	–	–	46%	Activity [6]: 1.12; Activity [8]: 57%; Activity [9]: 1.02; Activity [10]: 2.42; Ki [11]: 5.9 µM; Activity [12]: 2.32
COc1ccccc1N1CCN(Cc2cn3cc(C)cc(-c4ccccc4)c3n2)CC1	0.049 µM	0.00084 µM	0.39 µM	0.028 µM	2.9 µM	–	–
Cc1cccc(C(=O)NCN2CCN(c3ccccc3C#N)CC2)c1	–	–	–	–	–	–	Selectivity ratio [13]: 8
Clc1ccc(N2CCN(Cc3cn4nc(N5CCCCC5)ccc4n3)CC2)cc1Cl	1.1 µM	0.12 µM	0.85 µM	0.71 µM	2.2 µM	–	–
Fc1ccc(N2CCN(Cc3cn4cccnc4n3)CC2)cc1	55 µM	2.8 µM	60 µM	49 µM	47 µM	–	–
N#Cc1ccc2[nH]c(CN3CCN(c4ccc(F)cc4)CC3)cc2c1	–	–	–	–	8.6 µM	–	–
Fc1ccc(N2CCN(Cc3cn4nc(Cl)ccc4n3)CC2)cc1	9.9 µM	0.004 µM	5.6 µM	12 µM	7 µM	–	–
Clc1ccc(N2CCN(Cc3cn4nc(Cl)ccc4n3)CC2)cc1	12 µM	0.002 µM	7.7 µM	8.2 µM	5.5 µM	0%	Ki [11]: 0.91 µM
N#Cc1ccc2[nH]c(CN3CCN(c4ccccc4)CC3)cc2c1	–	–	–	–	13 µM	–	–
Fc1ccc(N2CCN(Cc3cn4ccncc4n3)CC2)cc1	64 µM	0.5 µM	42 µM	68 µM	15 µM	–	–
COc1ccccc1N1CCN(Cc2cn3cc(C)cc(Br)c3n2)CC1	0.24 µM	0.00099 µM	0.67 µM	0.15 µM	5.6 µM	–	–
COc1ccccc1N1CCN(Cc2cn3cc(C)cc(-n4cccn4)c3n2)CC1	0.53 µM	0.0016 µM	2.4 µM	0.28 µM	8.7 µM	–	–
COc1ccccc1N1CCN(Cc2cn3cc(I)ccc3n2)CC1	0.073 µM	0.00033 µM	0.6 µM	0.072 µM	6.4 µM	10%	EC50 [18]: 0.00052 µM
COc1ccccc1N1CCN(Cc2cn3cc(C)cc(C#N)c3n2)CC1	4.2 µM	0.0013 µM	3.5 µM	2.7 µM	40 µM	–	Selectivity ratio [14]: 3230; Selectivity ratio [17]: 2080
Clc1ccc2nc(CN3CCN(c4ccc(Cl)c(Cl)c4)CC3)cn2n1	1.1 µM	0.0013 µM	1.5 µM	0.67 µM	1.5 µM	0%	Ki [11]: 1.2 µM
COc1ccccc1N1CCN(Cc2cn3cc(C)cc(N4CCOCC4)c3n2)CC1	0.21 µM	0.0023 µM	2.1 µM	0.1 µM	6.4 µM	–	–

More lines, main results first:

Ki [1]	Ki [2]	Ki [3]	Ki [4]	Ki [5]	Activity [7]	SMILES	also measured
0.59 µM	0.00094 µM	1 µM	0.28 µM	27 µM	–	COc1ccccc1N1CCN(Cc2cn3c(-n4cccn4)cccc3n2)CC1	–
3.2 µM	0.0014 µM	1.7 µM	2.7 µM	2.3 µM	0%	Clc1ccc(N2CCN(Cc3cn4ccccc4n3)CC2)cc1Cl	Ki [11]: 1.2 µM
8 µM	1.9 µM	0.88 µM	7.8 µM	13 µM	–	CN1CCN(c2ccc3nc(CN4CCN(c5ccc(Cl)c(Cl)c5)CC4)cn3n2)CC1	–
0.096 µM	0.0016 µM	1.4 µM	0.079 µM	7.7 µM	0%	COc1ccccc1N1CCN(Cc2cn3nc(Cl)ccc3n2)CC1	Ki [11]: 3.4 µM
0.13 µM	0.00025 µM	0.8 µM	0.14 µM	7.1 µM	0%	COc1ccccc1N1CCN(Cc2cn3cc(Br)ccc3n2)CC1	–
3.5 µM	0.00099 µM	1 µM	3.7 µM	2.5 µM	0%	Clc1ccc(N2CCN(Cc3cn4cc(Br)ccc4n3)CC2)cc1Cl	Selectivity ratio [14]: > 440; Selectivity ratio [15]: > 440; Selectivity ratio [16]: > 440; Selectivity ratio [17]: > 440
15 µM	0.007 µM	8.8 µM	16 µM	6.7 µM	6%	Clc1ccc(N2CCN(Cc3cn4ccccc4n3)CC2)cc1	EC50 [18]: 0.0018 µM; Activity [8]: 18%; EC50 [19]: 0.0026 µM; Ki [11]: 1.2 µM
0.088 µM	0.00053 µM	0.47 µM	0.097 µM	5.9 µM	0%	COc1ccccc1N1CCN(Cc2cn3cc(C)cc(I)c3n2)CC1	–
21 µM	0.044 µM	3.1 µM	19 µM	8.4 µM	–	Fc1ccc(N2CCN(Cc3cn4ccccc4n3)CC2)cc1	Selectivity ratio [14]: > 440; Selectivity ratio [15]: > 440; Selectivity ratio [16]: > 440; Selectivity ratio [17]: > 440; Ki [11]: 0.86 µM; Ki [20]: 0.26 µM
